Hits are enriched below; roughly 2.1% of the tested compounds scored in any of these assays.
SUMO Mot1 rescue = blocks SUMOylation pathway, rescuing yeast Mot1-301 growth. S. cerevisiae Mot1-301 growth rescue, ATP luminescence, 38.5C; percent above DMSO median, 100 means doubled. growth rescue, % at 18.8 µM. hit rate 1% among 320,000. AID 2716;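 active = every valid replicate shows activation above 250% relative to neutral control wells; inactive = the rest, any valid replicate at or below 250%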;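 note: OY570 slx delta 5 strain wells were the positive control but not used for scaling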
Statin myotox sup = protects C2C12 myotubes from simvastatin toxicity | rescue of ATP level, % at 7.49 µM | ATP luminescence, 48 h; scaled: DMSO 0, geranylgeraniol control 100 | hit rate 0.78% among 330,000;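 active = mean ATP rescue above about 67%, or every replicate alone reaching that limit, limit read from the data, passing the limit was not always enough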;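 note: myotubes were challenged with 10 µM simvastatin during compound exposure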
ASAP1 GAP inh = inhibitors of human ASAP1 ArfGAP activity; Q9ULH1; ASAP1-stimulated ARF1 GTP hydrolysis, GDP FP detection; inhibition, % at 16.5 µM; hit rate 0.19% among 360,000; AID 624377; in the data active = inhibition above about 25%;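 note: 0% = vehicle with enzyme and substrate and 100% = no enzyme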
A3A deaminase = inhibitors of human APOBEC3A DNA deaminase | hit rate 0.41% among 330,000 | inhibition, % at 20 µM | recombinant A3A, FAM/TAMRA ssDNA deamination fluorescence;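 active = at least 40% inhibition at 20 µM here, with at most 30% in a related deaminase screen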;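 note: plate controls were A3A with DMSO for no effect and wells lacking A3A enzyme for full effect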
Target sequence (P31941 whole entry, looked up): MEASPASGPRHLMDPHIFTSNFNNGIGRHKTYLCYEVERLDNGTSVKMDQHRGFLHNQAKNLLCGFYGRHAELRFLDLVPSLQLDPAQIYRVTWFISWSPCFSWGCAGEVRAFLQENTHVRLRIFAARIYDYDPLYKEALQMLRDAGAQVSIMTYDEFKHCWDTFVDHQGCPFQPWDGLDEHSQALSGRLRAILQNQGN
A3G deaminase = blocks human APOBEC3G single-stranded DNA deamination; Q9HC16; recombinant A3G, ssDNA deamination FAM/TAMRA fluorescence; inhibition, % at 20 µM; hit rate 0.28% among 330,000;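 active = inhibition of at least 40% at 20 µM, with no more than 30% in the related APOBEC3A deaminase screen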;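 note: plate controls were DMSO wells with A3G for no effect and wells lacking A3G enzyme for full effect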
Target sequence (Q9HC16 whole entry, looked up): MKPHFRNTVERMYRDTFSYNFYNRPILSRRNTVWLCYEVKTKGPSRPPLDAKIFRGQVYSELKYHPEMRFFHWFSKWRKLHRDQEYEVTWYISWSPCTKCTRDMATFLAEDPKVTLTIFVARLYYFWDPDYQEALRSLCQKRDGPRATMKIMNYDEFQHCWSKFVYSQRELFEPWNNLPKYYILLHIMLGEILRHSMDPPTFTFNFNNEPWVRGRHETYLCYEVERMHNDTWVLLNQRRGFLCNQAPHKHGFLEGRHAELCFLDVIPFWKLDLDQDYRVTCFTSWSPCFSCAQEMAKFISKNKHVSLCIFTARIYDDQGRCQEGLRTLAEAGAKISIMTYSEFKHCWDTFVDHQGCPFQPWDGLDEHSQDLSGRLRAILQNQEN
ARFGAP1 inhibitor = rat ARFGAP1 inhibition | hit rate 0.26% among 360,000 | Arfgap1-stimulated ARF1 GTP hydrolysis, GDP FP detection | inhibition, % at 16.5 µM | Q62848;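 active = inhibition above a per-plate limit, mean inhibition of low control wells plus 3 SD, cut at about 25% in these data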;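 note: 0% = DMSO wells with enzyme and 100% = wells lacking Arfgap1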
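Material: rat Arfgap1 catalytic domain, aa 1-136; also added: human ARF1(Δ1-17)-GTP substrate; compound dosing: one concentration, 16.5 µM, DMSO 1.26%; incubation: GTP hydrolysis reaction 2 h at 25 °C; measured by: Tracer-displacement fluorescence polarization with EDTA stop, 620/688 nm; evaluation: % inhibition from polarization; repeats: one replicate per compound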
Starred values were filed as active, the others as inactive; / = no result shown; + = active, no number; ! = not active in a repeat.

SMILES	SUMO Mot1 rescue	Statin myotox sup	ASAP1 GAP inh	A3A deaminase	A3G deaminase	ARFGAP1 inhibitor
CCCNC(=O)NC(C)C12CC3CC(CC(C3)C1)C2 (stereo not given)	-9.8	14.2	-1.4	-6.3	-5.0	11.1
CC1CN(CC(O)COc2ccc(C(C)C)cc2)CC(C)O1 (stereo not given)	326.2*	-80.6	2.3	2.6	3.3	1.7
CCCCCC(=O)NCC(C)NC(=O)CCCCC (stereo not given)	486.1*	/	-4.9	2.2	-7.9	11.8
Cn1cc([N+](=O)[O-])c(C(=O)Nc2ccc(-c3nc4ccccc4o3)cc2)n1	+	/	-1.8	-0.7	-0.6	3.3
N#CC1=C(N)N(c2ccccc2)C(=O)C1	-17.9	105.8*	-11.1	-10.0	-8.8	14.9
Cc1cc(NS(=O)(=O)c2ccc(Cl)cc2)nn1CC(=O)NCc1ccco1	2.5	97.8*	0.1	-2.5	-5.2	-1.0
C[C@@H]1CN([C@H](C)CO)C(=O)Cc2cc(NC(=O)CCCCCC(=O)Nc3ccccc3N)ccc2O[C@@H]1CN(C)C(=O)NC1CCCCC1	/	4.4	/	/	/	/
COc1ccc(S(=O)(=O)N(C)C[C@@H]2Oc3ncc(Br)cc3C(=O)N([C@H](C)CO)C[C@@H]2C)cc1	/	4.9	/	/	/	/
COc1ccccc1C1(CC(=O)Nc2nccs2)CCOC(C(C)C)C1 (stereo not given)	18.8	-42.6	7.4	-1.3	-0.3	7.0
C[C@H](CO)N1C[C@H](C)[C@@H](CN(C)Cc2ccc(C(F)(F)F)cc2)Oc2ccc(NC(=O)CCCCCC(=O)Nc3ccccc3N)cc2CC1=O	/	106.5*	/	/	/	/
CO[C@H]1CN(C)C(=O)c2cc(NC(=O)C3CC3)ccc2OC[C@H](C)N(C(=O)c2cccnc2)C[C@@H]1C	/	-1.1	/	/	/	/
CC(C)CC#Cc1ccc2c(c1)O[C@@H](CN(C)S(=O)(=O)c1cccc(F)c1)[C@H](C)CN([C@@H](C)CO)S2(=O)=O	/	-69.0	/	/	/	/
C/C=C/c1ccc(OCCCNC(C)CC)c(OC)c1 (stereo not given)	186.2	98.6*	13.1	-5.1	-3.6	-9.0
CCc1c(C)sc(NC(=O)c2ccco2)c1C(=O)N1CCCCC1	-16.0	116.2*	-1.8	2.6	5.4	11.3
S=C(NCCCc1ccccc1)Nc1ccccc1Cl	28.1	/	13.6	-3.0	-6.7	0.5
O=C(CSc1nnc2c(n1)[nH]c1ccc(F)cc12)OCc1ccccc1	8.3	85.2*	-2.7	3.8	1.6	8.8
CCOc1cccc(C=NNc2ccc(S(=O)(=O)Nc3ccccc3C(=O)O)cc2[N+](=O)[O-])c1O	0.4	109.3*	8.0	-2.2	-3.0	9.2
CCCn1c(C2CCCN2c2nc(-c3cccc(Br)c3)cs2)nc2cc(Cl)c(Cl)cc21 (stereo not given)	70.1	117.4*	-2.3	-4.6	-6.7	-3.4
C[C@H]1CN([C@@H](C)CO)S(=O)(=O)c2ccc(-c3ccncc3)cc2O[C@H]1CN(C)C(=O)C1CCC1	/	-6.1	/	/	/	/
C[C@H]1CN([C@@H](C)CO)C(=O)Cc2cc(NC(=O)Nc3ccccc3)ccc2O[C@H]1CN(C)Cc1ccc(C(F)(F)F)cc1	/	-26.0	/	/	/	/
Cc1cc(N2CCN(c3ccccc3)CC2)n2nnnc2n1	-3.1	149.3*	-10.3	5.9	3.7	0.3
CCC1CCCCN1C(=O)COc1cc(=O)n(C)c2ccccc12 (stereo not given)	23.8	5.6	-4.4	-0.5	-8.4	3.9
CCCCCCCCC(NC(=O)c1ccc(C#N)cc1)C(=O)NCCC (stereo not given)	-6.6	159.4*	10.4	-1.4	-4.1	11.2
CCc1ccc(NCc2ccc(OC)c(Cn3ccnc3)c2)cc1	340.7*	-12.1	8.8	-6.0	-8.2	0.3
C[C@H](CO)N1C[C@H](C)[C@@H](CN(C)S(=O)(=O)c2ccccc2)Oc2c(NC(=O)C3CCOCC3)cccc2C1=O	/	-4.3	/	/	/	/
SMILES	SUMO Mot1 rescue	Statin myotox sup	ASAP1 GAP inh	A3A deaminase	A3G deaminase	ARFGAP1 inhibitor
COc1cccc(CNC(=O)CCC2CCCN(C(=O)C3=CC(=O)CC(C)(C)O3)C2)c1 (stereo not given)	14.6	79.2*	-9.3	6.1	-0.6	3.2
Cc1noc(C)c1NC(=O)N(C)C[C@H]1Oc2ccc(NS(C)(=O)=O)cc2C(=O)N([C@@H](C)CO)C[C@@H]1C	/	3.0	/	/	/	/
C[C@@H]1CN([C@H](C)CO)C(=O)Cc2cc(NC(=O)Cc3cn(C)c4ccccc34)ccc2O[C@@H]1CN(C)Cc1ccc(Cl)c(Cl)c1	/	69.0*	/	/	/	/
CN(C)CC(=O)Nc1ccc2c(c1)[C@@H]1C[C@H](CC(=O)NCc3cc(F)ccc3F)O[C@@H](CO)[C@@H]1O2	/	0.5	/	/	/	/
CC(/C=C\c1cccnc1)=C/C(=O)O	-10.4	116.1*!	-15.8	11.0	7.0	-12.7
CC(C)(C)OC(=O)N1CCNc2ccccc2C1	4.0	95.6*	5.5	-2.3	-0.4	4.6
S=c1[nH]ncn1/N=C/c1ccccc1	-8.7	0.8	-3.4	-3.7	22.9	-8.0
Cc1ccccc1C(=O)N1CCN(c2ccc(NC(=O)c3ccc([N+](=O)[O-])o3)cc2)CC1	36.9	166.6*	-5.0	-0.5	-7.3	-3.4
CCOC(=O)c1c(C)oc2ccc(OCC(=O)C(C)(C)C)cc12	100.7	143.9*	1.3	-1.9	-4.3	-3.5
CCCNC(=O)c1onc(CSc2ccc(Cl)cc2)c1C(=O)NCCC(C)C	-9.2	75.2*	5.2	1.2	-9.0	-5.1
CN(C)CCNC(=S)Nc1ccccc1Cl	4.7	2.6	3.0	1.3	-7.9	6.5
O=C(Nc1sc2c(c1C(=O)O)CCCCC2)c1ccco1	-2.9	5.3	-3.8	-3.1	-4.2	6.6
CCOc1ccccc1NC(=O)C1CCCN(S(=O)(=O)c2ccc(OC)c(C)c2)C1 (stereo not given)	-1.9	122.4*	-26.2	-1.2	-1.8	-3.9
Cc1ccsc1/C=N/n1c(-c2cccnc2)n[nH]c1=S	319.7	12.7	10.1	-7.4	39.6	-7.3
Cc1noc(C)c1NC(=O)Nc1ccc2c(c1)CC(=O)N([C@H](C)CO)C[C@H](C)[C@@H](CN(C)C(=O)Nc1c(C)noc1C)O2	/	-37.2	/	/	/	/
COc1ccc(-c2ccc(-c3noc(-c4ccccc4)n3)c(OC)n2)cc1	1.4	-45.1	12.8	-3.0	6.0	2.2
CC(C)C#Cc1ccc2c(c1)O[C@H](CN(C)C)[C@@H](C)CN([C@H](C)CO)S2(=O)=O	/	1.8	/	/	/	/
